The source of these data is PMC4112416 (MedChemComm, 2014).

Data set [1] deals with human DNA topoisomerase II (Homo sapiens, UniProt P11388). As to the kind of experiment: Inhibition assay against human DNA topoisomerase II. The format is biochemical. To be noted: 50 μM compound. The gist of the method: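 Relaxation of 200 ng supercoiled pBAD-GFPuv by 4 units human topoisomerase II. Compound final 5–50 μM (10 and 50 μM in gel panels). 30 min at 37 °C, stopped by phenol extraction. Run on 1% agarose without chloroquine and ethidium-stained. (−) supercoiled band was quantified as a fraction of all topoisomers.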

The target in data set [2] is E. coli DNA topoisomerase I (Escherichia coli, UniProt P06612). Kind of data set: Inhibition assay against E. coli DNA topoisomerase I. The settings on record: gel titration, 6 nM enzyme. The format is biochemical.
The next data set relates to duplex DNA (dA60.dT60). As to the kind of experiment: UV thermal denaturation of AT rich DNA duplex. To be noted: 10 μM ligand, 1 μM duplex, 10 mM sodium cacodylate, 0.1 mM EDTA, 100 mM NaCl, pH 7.0. The format is binding.
Data set [3] relates to prostate cancer cell line DU-145. As to the kind of experiment: Cytotoxicity, sulforhodamine B assay. It is filed as cell-based. To be noted: DU-145, 48 h treatment, SRB. (In general: The SRB assay estimates cell density from bound dye.)
Data set [4] is described as follows: Cytotoxicity, sulforhodamine B assay. The format is cell-based. To be noted: human, DU-145 prostate cancer cells.
Data set [5] has as its target T1, human DNA topoisomerase I (Homo sapiens, UniProt P11387).
T1 sequence (P11387 1-765): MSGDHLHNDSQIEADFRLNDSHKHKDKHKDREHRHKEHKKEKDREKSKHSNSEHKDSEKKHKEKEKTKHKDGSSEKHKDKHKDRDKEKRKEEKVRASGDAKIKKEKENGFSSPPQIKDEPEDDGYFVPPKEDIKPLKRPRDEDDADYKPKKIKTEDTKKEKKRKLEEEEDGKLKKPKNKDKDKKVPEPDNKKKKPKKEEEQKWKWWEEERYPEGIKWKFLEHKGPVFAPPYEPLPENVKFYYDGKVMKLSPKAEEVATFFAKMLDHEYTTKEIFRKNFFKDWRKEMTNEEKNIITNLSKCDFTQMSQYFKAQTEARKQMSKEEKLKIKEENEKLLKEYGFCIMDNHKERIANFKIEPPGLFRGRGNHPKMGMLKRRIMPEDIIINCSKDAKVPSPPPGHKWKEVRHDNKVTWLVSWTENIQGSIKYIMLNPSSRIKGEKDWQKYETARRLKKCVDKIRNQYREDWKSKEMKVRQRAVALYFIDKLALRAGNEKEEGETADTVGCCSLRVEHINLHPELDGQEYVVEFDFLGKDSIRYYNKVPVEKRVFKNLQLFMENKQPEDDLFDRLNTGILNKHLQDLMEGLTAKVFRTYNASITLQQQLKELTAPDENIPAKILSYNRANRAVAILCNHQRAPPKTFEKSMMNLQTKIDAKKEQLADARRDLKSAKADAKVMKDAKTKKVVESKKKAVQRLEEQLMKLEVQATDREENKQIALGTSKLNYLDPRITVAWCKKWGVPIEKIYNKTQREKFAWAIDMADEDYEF
As to the kind of experiment: Inhibition assay against human DNA topoisomerase I. It is filed as biochemical. The settings on record: 50 μM compound.

For a further data set, the system named is E. faecalis 29212. As to the kind of experiment: MIC by microbroth dilution. The format is cell-based. The settings on record: Enterococcus faecalis, 29212, 24 h, read-out: MIC S6. The gist of the method: (§1)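 CLSI microbroth dilution in Mueller-Hinton broth. Log-phase cultures (37 °C, shaking) were pelleted and resuspended in 0.85% saline to OD625 0.1, giving final 5×10^5 CFU/mL. Triplicate wells were incubated 24 h at 37 °C and read at OD625. MIC is given as a range where no sharp growth inflection occurred.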
(In general: In broth dilution the organism is exposed to a series of concentrations in liquid medium.)

The next data set has as its target E. coli DNA gyrase (Escherichia coli, UniProt P0AES4+P0AES6). As to the kind of experiment: Inhibition assay against E. coli DNA gyrase. To be noted: 1 to 50 μM compound. The format is biochemical.
In another data set the test system is S. aureus 33591. As to the kind of experiment: MIC by microbroth dilution. It is filed as cell-based. The settings on record: Staphylococcus aureus, 33591, 24 h, read-out: MIC S2. The gist of the method:
as §1

In brackets after ≈: the same amount, converted by molar mass.

Sequence of human DNA topoisomerase II (P11388 whole entry): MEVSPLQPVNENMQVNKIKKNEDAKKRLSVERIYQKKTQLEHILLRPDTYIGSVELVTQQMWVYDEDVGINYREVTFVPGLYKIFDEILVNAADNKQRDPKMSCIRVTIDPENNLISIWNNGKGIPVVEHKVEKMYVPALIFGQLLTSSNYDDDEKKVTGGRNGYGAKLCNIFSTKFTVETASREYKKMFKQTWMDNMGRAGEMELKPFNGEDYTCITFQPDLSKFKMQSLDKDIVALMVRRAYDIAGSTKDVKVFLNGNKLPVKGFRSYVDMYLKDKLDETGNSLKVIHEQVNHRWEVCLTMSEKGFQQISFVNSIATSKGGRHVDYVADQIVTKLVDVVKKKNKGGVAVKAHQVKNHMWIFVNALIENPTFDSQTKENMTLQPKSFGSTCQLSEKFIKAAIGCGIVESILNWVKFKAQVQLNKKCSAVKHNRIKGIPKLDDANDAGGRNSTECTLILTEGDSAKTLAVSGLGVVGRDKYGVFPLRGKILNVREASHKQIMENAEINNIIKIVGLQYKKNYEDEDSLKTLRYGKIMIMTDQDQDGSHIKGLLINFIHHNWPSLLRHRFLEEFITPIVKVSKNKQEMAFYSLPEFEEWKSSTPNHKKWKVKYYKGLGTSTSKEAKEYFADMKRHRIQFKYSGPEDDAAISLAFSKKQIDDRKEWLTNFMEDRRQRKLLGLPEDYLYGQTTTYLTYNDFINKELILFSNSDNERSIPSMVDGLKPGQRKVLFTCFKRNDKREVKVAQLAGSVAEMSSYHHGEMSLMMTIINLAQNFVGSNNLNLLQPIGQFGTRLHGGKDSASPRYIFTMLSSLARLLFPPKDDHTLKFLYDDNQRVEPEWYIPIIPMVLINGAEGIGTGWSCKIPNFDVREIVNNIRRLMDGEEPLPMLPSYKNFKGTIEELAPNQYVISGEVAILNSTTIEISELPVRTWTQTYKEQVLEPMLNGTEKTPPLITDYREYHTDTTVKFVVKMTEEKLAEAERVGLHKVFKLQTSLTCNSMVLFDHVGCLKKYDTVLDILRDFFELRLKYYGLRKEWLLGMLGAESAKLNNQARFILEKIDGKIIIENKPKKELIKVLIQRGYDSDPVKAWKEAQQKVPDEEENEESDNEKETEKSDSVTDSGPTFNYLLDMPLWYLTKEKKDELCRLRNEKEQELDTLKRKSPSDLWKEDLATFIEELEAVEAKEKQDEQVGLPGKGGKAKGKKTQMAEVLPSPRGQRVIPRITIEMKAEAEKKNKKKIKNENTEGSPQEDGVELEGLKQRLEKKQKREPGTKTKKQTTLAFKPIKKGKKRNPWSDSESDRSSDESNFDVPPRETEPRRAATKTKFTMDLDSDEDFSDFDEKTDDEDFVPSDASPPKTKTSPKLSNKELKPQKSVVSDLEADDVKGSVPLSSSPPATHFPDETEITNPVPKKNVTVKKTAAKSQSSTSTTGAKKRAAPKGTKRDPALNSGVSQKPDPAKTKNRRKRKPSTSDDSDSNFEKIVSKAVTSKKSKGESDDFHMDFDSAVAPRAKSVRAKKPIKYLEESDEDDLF
Sequence of E. coli DNA topoisomerase I (P06612 whole entry): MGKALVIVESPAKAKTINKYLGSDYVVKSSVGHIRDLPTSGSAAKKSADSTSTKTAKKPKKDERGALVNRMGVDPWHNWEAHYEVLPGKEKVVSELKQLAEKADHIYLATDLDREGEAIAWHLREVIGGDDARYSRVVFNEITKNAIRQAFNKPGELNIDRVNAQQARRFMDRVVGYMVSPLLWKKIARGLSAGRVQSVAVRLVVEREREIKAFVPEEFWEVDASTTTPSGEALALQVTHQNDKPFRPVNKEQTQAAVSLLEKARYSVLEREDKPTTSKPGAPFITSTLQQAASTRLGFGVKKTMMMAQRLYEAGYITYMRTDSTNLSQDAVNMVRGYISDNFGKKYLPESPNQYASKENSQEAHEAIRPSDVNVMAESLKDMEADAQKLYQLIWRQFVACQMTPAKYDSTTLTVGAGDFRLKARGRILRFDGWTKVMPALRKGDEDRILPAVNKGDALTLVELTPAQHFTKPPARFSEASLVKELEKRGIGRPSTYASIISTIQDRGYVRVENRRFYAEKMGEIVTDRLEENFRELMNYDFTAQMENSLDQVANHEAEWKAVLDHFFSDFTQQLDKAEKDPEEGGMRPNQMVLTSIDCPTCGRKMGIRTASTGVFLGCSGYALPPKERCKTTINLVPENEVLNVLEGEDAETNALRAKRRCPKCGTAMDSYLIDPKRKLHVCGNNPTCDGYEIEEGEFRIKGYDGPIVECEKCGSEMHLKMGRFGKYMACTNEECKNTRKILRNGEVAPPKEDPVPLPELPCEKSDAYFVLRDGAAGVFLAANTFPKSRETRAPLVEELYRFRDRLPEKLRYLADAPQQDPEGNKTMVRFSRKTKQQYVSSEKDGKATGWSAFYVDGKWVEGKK
Sequence of E. coli DNA gyrase (P0AES4 whole entry, one chain of several): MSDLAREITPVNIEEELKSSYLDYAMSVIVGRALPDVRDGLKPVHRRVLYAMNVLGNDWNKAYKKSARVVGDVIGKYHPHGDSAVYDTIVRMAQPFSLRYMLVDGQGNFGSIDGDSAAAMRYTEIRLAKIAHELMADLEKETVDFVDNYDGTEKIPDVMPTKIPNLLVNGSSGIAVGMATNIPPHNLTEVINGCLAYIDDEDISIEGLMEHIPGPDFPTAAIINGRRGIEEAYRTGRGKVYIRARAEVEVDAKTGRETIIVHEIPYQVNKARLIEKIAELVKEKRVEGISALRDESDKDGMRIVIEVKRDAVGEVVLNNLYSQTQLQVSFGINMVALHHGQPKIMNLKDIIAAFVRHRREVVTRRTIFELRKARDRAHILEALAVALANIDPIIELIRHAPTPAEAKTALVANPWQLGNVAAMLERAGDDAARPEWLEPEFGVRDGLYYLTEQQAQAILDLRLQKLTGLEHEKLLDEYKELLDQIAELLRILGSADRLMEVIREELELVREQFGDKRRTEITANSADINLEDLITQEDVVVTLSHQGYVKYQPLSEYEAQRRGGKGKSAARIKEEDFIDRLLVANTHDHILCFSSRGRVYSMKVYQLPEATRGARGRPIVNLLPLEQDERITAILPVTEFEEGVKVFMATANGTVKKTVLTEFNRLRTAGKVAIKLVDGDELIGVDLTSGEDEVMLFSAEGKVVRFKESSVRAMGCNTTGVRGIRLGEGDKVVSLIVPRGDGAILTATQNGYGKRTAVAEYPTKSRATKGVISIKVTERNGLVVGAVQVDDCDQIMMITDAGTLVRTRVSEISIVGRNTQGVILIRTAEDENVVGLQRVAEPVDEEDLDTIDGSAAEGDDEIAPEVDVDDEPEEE

Take `C#CCOc1ccc(-c2nc3ccc(-c4nc5ccc(N6CCN(C)CC6)cc5[nH]4)cc3[nH]2)cc1` [DPA 151, 6-(4-methylpiperazin-1-yl)-2′-(4-(prop-2-ynyloxy)phenyl)-1H,3′H-2,5′-bibenzo[d]imidazole]: the “inhibition of human DNA topoisomerase II activities” value in data set [1] is “partially inhibit”. In data set [2], the “concentration needed to completely inhibit the activities of E. coli DNA topoisomerase I” value is given as “approximately 5 μM”. Also, the midpoint of thermal melting (Tm) with duplex DNA (dA60.dT60) was found to be 85.4 °C.
With `C#CCCCCOc1ccc(-c2nc3ccc(-c4nc5ccc(N6CCN(C)CC6)cc5[nH]4)cc3[nH]2)cc1` [DPA 152, 2′-(4-(hex-5-ynyloxy)phenyl)-6-(4-methylpiperazin-1-yl)-1H,3′H-2,5′-bibenzo[d]imidazole], the “cytotoxicity relative to Hoechst 33242” value in data set [3] is recorded as “nearly twice as toxic as Hoechst 33242”. In the data set with duplex DNA (dA60.dT60), the Tm was determined as 83.4 °C.
The molecule `C#CCCCCCCCCCOc1ccc(-c2nc3ccc(-c4nc5ccc(N6CCN(C)CC6)cc5[nH]4)cc3[nH]2)cc1` [DPA 153, 6-(4-methylpiperazin-1-yl)-2′-(4-(undec-10-ynyloxy)phenyl)-1H,3′H-2,5′-bibenzo[d]imidazole] had an IC50 at 48 h in data set [4] above 10 µM. In the data set with duplex DNA (dA60.dT60), the Tm came to 70.5 °C.
As to `C#CCOCCCCOc1ccc(-c2nc3ccc(-c4nc5ccc(N6CCN(C)CC6)cc5[nH]4)cc3[nH]2)cc1` [DPA 154, 6-(4-methylpiperazin-1-yl)-2′-(4-(4-(prop-2-ynyloxy)butoxy)phenyl)-1H,3′H-2,5′-bibenzo[d]imidazole], the midpoint of thermal melting (Tm) in the data set on duplex DNA (dA60.dT60) came to 85.9 °C.
`CN1CCN(c2ccc3[nH]c(-c4ccc5[nH]c(-c6ccc(O)cc6)nc5c4)nc3c2)CC1` [Hoechst 33258]: the “supercoiled DNA template prevented from relaxation by human DNA topoisomerase I” value in data set [5] is on record as “about 70%”. Also, the “inhibition of human DNA topoisomerase II activities” value in data set [1] is given as “completely inhibit”. Also, the MIC with E. faecalis 29212 and in the data set on S. aureus 33591 was 16 to 32 µg/mL (≈ 37.7 to 75.4 µM) in each case. In data set [2], the “concentration needed to completely inhibit the activities of E. coli DNA topoisomerase I” value was “approximately 20 μM”. Moreover, the “inhibition of DNA gyrase's activities” value against E. coli DNA gyrase was “did not inhibit”. In addition, in the data set on duplex DNA (dA60.dT60), the Tm stood at 87.1 °C.
Consider `CCOc1ccc(-c2nc3cc(-c4nc5cc(N6CCN(C)CC6)ccc5[nH]4)ccc3[nH]2)cc1` [Hoechst 33342], for which the MIC in the data set on E. faecalis 29212 was 16 to 32 µg/mL (≈ 35.4 to 70.7 µM). Further, the Tm in the data set on duplex DNA (dA60.dT60) turned out to be 86.6 °C.

One may read the Tm as the temperature at the midpoint of the melting transition. In general, IC50 refers to the concentration that inhibits the measured activity by half. A lower IC50 goes with greater potency. As a reminder, the MIC is the lowest concentration that inhibits growth of the organism.
